Values after ≈ are worked out from the molar mass of the structure shown. Non-standard residues stand in square brackets, D forms with d. Residues, ends and D or L forms follow the SMILES beside them. ξ: configuration not given here. *: point of attachment. ξI = CCC(C)C(N)C(=O)O; Butyryl = CCCC(=O)*
Key:
Bacillus subtilis 168 = assay: Antibacterial assay; type: cell-based; details: read-out: IC50, Bacillus subtilis 168
Saccharomyces pombe = assay: Antifungal assay; type: cell-based; details: read-out: IC50, Saccharomyces pombe
cathepsin B = cathepsin B (Homo sapiens, UniProt P07858); assay: Cathepsin B inhibition assay; type: biochemical; details: read-out: Half-maximal inhibitory concentration (IC50), Cathepsin B Inhibition
[1] = test system: Enterococcus faecalis OG1RF; assay: Antibacterial assay; type: cell-based; details: read-out: IC50, Enterococcus faecalis OG1RF
Saccharomyces cerevisiae = assay: Antifungal assay; type: cell-based; details: read-out: IC50, Saccharomyces cerevisiae
[2] = test system: Pseudomonas aeruginosa PAO1; assay: Antibacterial assay; type: cell-based; details: read-out: IC50, Pseudomonas aeruginosa PAO1
[3] = test system: Staphylococcus aureus Newman; assay: Antibacterial assay; type: cell-based; details: read-out: IC50, Staphylococcus aureus Newman
E. coli K12 = assay: Antibacterial assay; type: cell-based; details: read-out: IC50, E. coli K12
[4] = test system: sur cluster (surA and surC transcripts); assay: RT-qPCR of sur cluster expression; type: cell-based, Streptomyces albus J1074; details: for induction of surA and surC: wt S. albus, vs DMSO control; for induction of surA and surC / elicitor concentration yielding optimal upregulation of sur: RT-qPCR; for upregulation of surC: at optimal elicitor concentration (~23 μM etoposide, ~30 μM ivermectin), vs DMSO; for elicitor concentration yielding optimal upregulation of sur: dose-response
In short: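 Wild-type S. albus J1074 cultures were exposed to the test compound, with DMSO as the negative control. surA and surC mRNA were measured by RT-qPCR and expressed as fold-change versus the DMSO control. For the dose-response, concentrations were multiples of a base level: 1x equals 5.7 μM or 7.6 μM final, depending on the elicitor.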

surR = assay: RT-qPCR of surR expression upon elicitor exposure; type: cell-based, Streptomyces albus J1074; details: wt S. albus, vs DMSO control
[5] = test system: ΔsurR S. albus secondary metabolite production; assay: HPLC-Qtof-MS of sur metabolite production in ΔsurR strain treated with elicitor; type: cell-based, Streptomyces albus J1074; details: for increase in the production of surugamide I: HPLC-Qtof-MS; for upregulation of acyl-surugamide A / upregulation of albucyclone A: estimate based on lower limit of detection
S. albus = assay: Growth inhibition of S. albus by elicitors; type: cell-based, Streptomyces albus J1074
strains tested = assay: Antibacterial and antifungal assays; type: cell-based
recA and lexA = assay: RT-qPCR of SOS response genes recA and lexA; type: cell-based, Streptomyces albus J1074; details: S. albus

**Q.** How did the IC50 (Bacillus subtilis 168) turn out when `CC[C@@H](C)[C@H]1NC(=O)[C@H](C(C)C)NC(=O)[C@@H](C)NC(=O)[C@H](C(C)C)NC(=O)[C@@H](CC(C)C)NC(=O)[C@@H](Cc2ccccc2)NC(=O)[C@H]([C@@H](C)CC)NC(=O)[C@H](CCCCN)NC1=O` [compound 11, surugamide G] (cyclo(I[dF][dL]V[dA]V[dI]K)) was run?
**A.** > 100 µM

**Q.** And the IC50 (Saccharomyces pombe)?
**A.** > 100 µM

**Q.** And the IC50 (cathepsin B)?
**A.** > 100 µM

**Q.** What about the IC50 [1] of the same compound?
**A.** > 100 µM

**Q.** What about the IC50 (Saccharomyces cerevisiae) of the same compound?
**A.** > 100 µM

**Q.** What about the IC50 [2] of the same compound?
**A.** > 100 µM

**Q.** What about the IC50 [3] of the same compound?
**A.** > 100 µM

**Q.** What about the IC50 (E. coli K12) of the same compound?
**A.** > 100 µM

**Q.** For `CC[C@@H](C)[C@H]1NC(=O)[C@H](C(C)C)NC(=O)[C@@H](C)NC(=O)[C@H](C(C)C)NC(=O)[C@@H](CC(C)C)NC(=O)[C@@H](Cc2ccccc2)NC(=O)[C@H](C(C)C)NC(=O)[C@H](CCCCN)NC1=O` [compound 12, surugamide H] (cyclo(KV[dF][dL]V[dA]V[dI])), which IC50 (cathepsin B) is on record?
**A.** 12.4 µM

**Q.** `CCCC(=O)NCCCC[C@@H]1NC(=O)C(C(C)CC)NC(=O)C(C(C)CC)NC(=O)[C@@H](C)NC(=O)C(C(C)CC)NC(=O)[C@@H](CC(C)C)NC(=O)[C@@H](Cc2ccccc2)NC(=O)[C@H]([C@@H](C)CC)NC1=O` (stereo partly drawn) [compound 15, acyl-surugamide A] (cyclo(I[dF][dL][ξI][dA][ξI][ξI]K(Butyryl))) was tested. Which IC50 (Bacillus subtilis 168) did it give?
**A.** 21.7 µM

**Q.** What about the IC50 (Saccharomyces pombe) of the same compound?
**A.** 32.5 µM

**Q.** What about the IC50 (cathepsin B) of the same compound?
**A.** 43.3 µM

**Q.** And the IC50 [1]?
**A.** > 100 µM

**Q.** And the IC50 (Saccharomyces cerevisiae)?
**A.** 3.5 µM

**Q.** And the IC50 [2]?
**A.** > 100 µM

**Q.** What about the IC50 [3] of the same compound?
**A.** 27.4 µM

**Q.** And the IC50 (E. coli K12)?
**A.** > 100 µM

**Q.** `CC(C)[C@@]1(NC(=O)[C@@H]2C[C@@H]3c4cccc5[nH]cc(c45)C[C@H]3N(C)C2)O[C@@]2(O)[C@@H]3CCCN3C(=O)[C@H](Cc3ccccc3)N2C1=O` [dihydroergocristine] was tested. Which “induction of surA and surC” value [4] did it give?
**A.** 3 fold

**Q.** How did the “upregulation of surC” value [4] turn out when `COc1cc([C@@H]2c3cc4c(cc3[C@@H](O[C@@H]3O[C@@H]5CO[C@@H](C)O[C@H]5[C@H](O)[C@H]3O)[C@H]3COC(=O)[C@H]23)OCO4)cc(OC)c1O` [etoposide] was run?
**A.** ~ 10 fold

**Q.** What about the “elicitor concentration yielding optimal upregulation of sur” value [4] of the same compound?
**A.** ~ 23 μM

**Q.** And the “induction of surA and surC” value [4]?
**A.** 3 fold

**Q.** And the “down-regulation of surR expression” value (surR)?
**A.** 2–2.5 fold

**Q.** What about the “increase in the production of surugamide I” value [5] of the same compound?
**A.** > 35 fold

**Q.** What about the “upregulation of acyl-surugamide A” value [5] of the same compound?
**A.** > 40 fold

**Q.** What about the “upregulation of albucyclone A” value [5] of the same compound?
**A.** > 50 fold

**Q.** What about the IC50 (S. albus; Streptomyces albus, read-out: half-maximal inhibitory concentration (IC50) on S. albus) of the same compound?
**A.** 10 µg/mL (≈ 17 µM)

**Q.** Which IC50 (cathepsin B) does the source give for albucyclone A [compound 16] here?
**A.** > 100 µM

**Q.** How did the IC50 (Bacillus subtilis 168) turn out when albucyclone F [compound 21] was run?
**A.** > 100 µM

**Q.** And the IC50 (Saccharomyces pombe)?
**A.** > 100 µM

**Q.** And the IC50 (cathepsin B)?
**A.** > 100 µM

**Q.** What about the IC50 [1] of the same compound?
**A.** > 100 µM

**Q.** What about the IC50 (Saccharomyces cerevisiae) of the same compound?
**A.** > 100 µM

**Q.** And the IC50 [2]?
**A.** > 100 µM

**Q.** And the IC50 [3]?
**A.** > 100 µM

**Q.** And the IC50 (E. coli K12)?
**A.** > 100 µM

**Q.** Which results are given for albuquinone A [compound 22]?
**A.** IC50 (Bacillus subtilis 168): > 100 µM; IC50 (Saccharomyces pombe): > 100 µM; IC50 [1]: > 100 µM; IC50 (Saccharomyces cerevisiae): > 100 µM; IC50 [2]: > 100 µM; IC50 [3]: > 100 µM; IC50 (E. coli K12): > 100 µM; antibiotic activity against the strains tested (strains tested): did not reveal significant antibiotic activity

**Q.** Which “upregulation of surC” value [4] does the source give for ivermectin here?
**A.** 4.5 fold

**Q.** And the “elicitor concentration yielding optimal upregulation of sur” value [4]?
**A.** ~ 30 μM

**Q.** What about the “induction of surA and surC” value [4] of the same compound?
**A.** 3 fold

**Q.** What about the “down-regulation of surR expression” value (surR) of the same compound?
**A.** 2–2.5 fold

**Q.** And the “increase in the production of surugamide I” value [5]?
**A.** > 35 fold

**Q.** What about the “upregulation of acyl-surugamide A” value [5] of the same compound?
**A.** > 40 fold

**Q.** And the “upregulation of albucyclone A” value [5]?
**A.** > 50 fold

**Q.** And the “induction of recA and lexA” value (recA and lexA)?
**A.** no changes

**Q.** What about the “inhibition of S. albus growth” value (S. albus; at the concentrations employed) of the same compound?
**A.** did not inhibit S. albus growth

**Q.** For surugamide I [compound 13], which IC50 (cathepsin B) is on record?
**A.** 9 µM

**Q.** Which IC50 (Bacillus subtilis 168) does the source give for surugamide J [compound 14] here?
**A.** > 100 µM

**Q.** What about the IC50 (Saccharomyces pombe) of the same compound?
**A.** > 100 µM

**Q.** And the IC50 (cathepsin B)?
**A.** > 100 µM

**Q.** What about the IC50 [1] of the same compound?
**A.** > 100 µM

**Q.** What about the IC50 (Saccharomyces cerevisiae) of the same compound?
**A.** > 100 µM

**Q.** What about the IC50 [2] of the same compound?
**A.** > 100 µM

**Q.** What about the IC50 [3] of the same compound?
**A.** > 100 µM

**Q.** And the IC50 (E. coli K12)?
**A.** > 100 µM

From article PMC5617735 (Journal of the American Chemical Society, 2017)
